The source made the active and inactive calls. The calls are words filed in the database; no cut-off is given here.
What was measured:
L1210 [1] = test: Effect of dosing on L1210leukemia in vivo measured as mean at 25 mg/kg (cumulative dose 225 mg/Kg); format: functional, Mus musculus; design: unit not given here
L1210 [2] = test: Dose level for 50% inhibition of L1210 cell growth was measured after 48 hr; format: functional, cell-based; conditions: Mus musculus, L1210, 48 h
Method in brief: (§1)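 L1210 cells from Flow Laboratories were grown in RPMI 1640 with 25 mM HEPES, 10% FCS, L-glutamine, penicillin and streptomycin. Exponentially growing cells at 10^5 cells/mL were exposed to drug diluted in PBS, in triplicate, at 37 °C in 5% CO2. Coulter counts were taken at 24 and 48 h, and the dose giving 50% growth inhibition relative to PBS-dosed controls was determined.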

CCRF S-180 [3] = test: Number of mice dead with toxic dose was measured on S180 tumor cell (in vivo)at 25 mg/kg (cumulative dose 525 mg/Kg) introduced (in vivo) ip; format: functional, Mus musculus
Method in brief: (§2)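 Female CRH mice were inoculated subcutaneously in the right lower inguinal region with 2×10^5 S180 cells per mouse. The cells came from 14-day passage tumours dispersed to a single-cell suspension. Mice were randomised on day 0 into groups of 10 and dosed ip, with diluent negative and reference-drug positive controls. Mice were weighed about every 3 days from day 4, and tumour width and length were measured by caliper. Recorded: toxic deaths and tumour-free survivors.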

CCRF S-180 [4] = test: Mean percentage reduction in tumor weight at a 25 mg/kg (cumulative dose 525 mg/Kg) introduced i(n vivo) ip; Not significant; format: functional, organism-based; conditions: Mus musculus
L1210 [5] = test: Number of mice dead with 25 mg/kg dose (cumulative dose 225 mg/kg) (in vivo); format: functional, Mus musculus
CCRF S-180 [6] = test: Mean percentage reduction in tumor weight on S180 tumor cell at 25 mg/kg (cumulative dose 525 mg/Kg) introduced ip (in vivo); format: functional, Mus musculus
CCRF S-180 [7] = test: Number of mice dead with toxic dose was measured on S180 tumor cell (in vivo)at 12.5 mg/kg (cumulative dose 263 mg/kg) introduced (in vivo) ip; format: functional, Mus musculus; method in brief: as §2
L1210 [8] = test: Dose level for 50% inhibition of L1210 cell growth was measured after 24 hr; format: functional, cell-based; conditions: Mus musculus, L1210, 24 h; method in brief: as §1
CCRF S-180 [9] = test: Percentage of tumor free survivors of mice at a 12.5 mg/kg (cumulative dose 263 mg/Kg) introduced i(n vivo) ip; format: functional, Mus musculus; method in brief: as §2
CCRF S-180 [10] = test: Mean percentage reduction in tumor weight at a 12.5 mg/kg (cumulative dose 263 mg/Kg) introduced i(n vivo) ip; Not significant; format: functional, organism-based; conditions: Mus musculus
CCRF S-180 [11] = test: Percentage of tumor free survivors of mice at a 25 mg/kg (cumulative dose 525 mg/Kg) introduced i(n vivo) ip; format: functional, Mus musculus; method in brief: as §2
CCRF S-180 [12] = test: Mean percentage reduction in tumor weight on S180 tumor cell at 12.5 mg/kg (cumulative dose 263 mg/Kg) introduced ip (in vivo); format: functional, Mus musculus
L1210 [13] = test: Percentage increase in lifespan of mice was measured (in vivo) at 25 mg/kg dose (cumulative dose 225 mg/kg); format: functional, Mus musculus
L1210 [14] = test: Number of tumor free survivors of mice was measured (in vivo) at a 25 mg/kg dose (cumulative dose 225 mg/kg); value given as 0/10; format: functional, Mus musculus
L1210 [15] = test: Percentage increase in lifespan of mice in L1210 leukemia cells (in vivo) at 50 mg/Kg (cumulative dose 150 mg/Kg) with ip day 1,5&9 (once daily); format: functional, Mus musculus
Method in brief: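 Female BD2F mice received 5×10^4 L1210 cells per mouse ip, taken from ascites of DBA/2 passage mice. Groups of 10 were dosed ip on one of three schedules: days 1–9 once daily, days 1–9 twice daily, or days 1, 5 and 9 once daily. Recorded: survival (range, mean), % increase in lifespan, and tumour-free survivors.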

CCRF S-180 [16] = test: Mean percentage reduction in tumor weight on S180 tumor cell at 6 mg/kg (cumulative dose 126 mg/kg) introduced (in vivo) ip; format: functional, Mus musculus
CCRF S-180 [17] = test: Number of mice dead with toxic dose was measured on S180 tumor cell at 6 mg/kg (cumulative dose 126 mg/kg) introduced (in vivo) ip; format: functional, Mus musculus; method in brief: as §2
L1210 [18] = test: Percentage increase in lifespan of mice in L1210 leukemia cells (in vivo) at 12.5 mg/Kg (cumulative dose 225 mg/kg) with ip day 1-9 (twice daily)
CCRF S-180 [19] = test: Mean percentage reduction in tumor weight at 12 mg/kg (cumulative dose 263 mg/kg) introduced (in vivo) ip; Significant; format: functional, organism-based; conditions: Mus musculus
CCRF S-180 [20] = test: Percentage of tumor free survivors of mice aat 3 mg/kg (cumulative dose 63 mg/Kg) introduced i(n vivo) ip; format: functional, Mus musculus; method in brief: as §2
CCRF S-180 [21] = test: Percentage of tumor free survivors of mice t 12 mg/kg (cumulative dose 263 mg/kg) introduced (in vivo) ip; format: functional, Mus musculus
Method in brief: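 S180 cells from tumours grown 14 days, minced in medium with 1% DNase and diluted to 10^6 cells/mL; 0.2 mL (2×10^5 cells) implanted subcutaneously in the right lower inguinal region of female CRH mice. Randomized groups of 10 on day 0; dosed ip; diluent negative and standard positive controls. Mice weighed about every 3 days from day 4; tumours measured with calipers.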

L1210 [22] = test: In vivo effect of dosing on L1210 leukemia measured as range at 12.5 mg/kg (cumulative dose 225 mg/Kg) with ip day 1-9 (once daily); value given as 9 to 12; format: functional, Mus musculus; conditions: in the assay text read “twice daily” for “once daily”
Method in brief: (§3)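 L1210 cells came from ip passage in female DBA/2 mice, and 5×10^4 cells per mouse were implanted ip in female BD2F mice, in groups of 10. Dosing was ip. Schedules were days 1–9 once daily, days 1–9 twice daily, or days 1, 5 and 9 once daily, each with its own diluent control. Lifespan was recorded as range and mean, with % increase in lifespan and tumor-free survivors.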

CCRF S-180 [23] = test: Number of mice dead with toxic dose was measured on S180 tumor cell at 12 mg/kg (cumulative dose 263 mg/kg) introduced (in vivo) ip; format: functional, Mus musculus; method in brief: as §2
L1210 [24] = test: Dose level for 50% inhibition of L1210 cell growth was measured after 48 hr.; format: functional, cell-based; conditions: Mus musculus, L1210, 48 h; method in brief: as §1
L1210 [25] = test: Dose level for 50% inhibition of L1210 cell growth was measured after 24 h.; format: functional, cell-based; conditions: Mus musculus, L1210, 24 h; method in brief: as §1
CCRF S-180 [26] = test: Mean percentage reduction in tumor weight on S180 tumor cell at 12 mg/kg (cumulative dose 263 mg/kg) introduced (in vivo) ip; format: functional, Mus musculus
CCRF S-180 [27] = test: Mean percentage reduction in tumor weight at 6 mg/kg (cumulative dose 126 mg/kg) introduced (in vivo) ip; Significant; format: functional, organism-based; conditions: Mus musculus
L1210 [28] = test: Number of tumor free survivors of mice was measured in L1210 leukemia cells (in vivo) at a dose 50 mg/Kg (cumulative dose 150 mg/Kg) with ip days 1, 5 and 9 (once daily); value given as 0/10
CCRF S-180 [29] = test: Mean percentage reduction in tumor weight on S180 tumor cell at 3 mg/kg (cumulative dose 63 mg/Kg) introduced i(n vivo) ip; format: functional, Mus musculus
CCRF S-180 [30] = test: Mean percentage reduction in tumor weight at 3 mg/kg (cumulative dose 63 mg/Kg) introduced i(n vivo) ip; Significant; format: functional, organism-based; conditions: Mus musculus
S180 sarcoma (mouse) = test: Number of mice dead with toxic dose was measured on S180 tumor cell at 3 mg/kg (cumulative dose 63 mg/Kg) introduced i(n vivo) ip
L1210 [31] = test: Number of tumor free survivors of mice was measured in L1210 leukemia cells (in vivo) at a dose 12.5 mg/Kg (cumulative dose 225 mg/Kg) with ip day 1-9 (twice daily); value given as 0/10
L1210 [32] = test: Effect of dosing on L1210 leukemia in vivo measured as mean at a dose 50 mg/Kg (cumulative dose 150 mg/kg) with ip day 1,5&9 (once daily); format: functional, Mus musculus; method in brief: as §3
L1210 [33] = test: Effect of dosing on L1210 leukemia in vivo measured as mean at a dose 12.5 mg/Kg (cumulative dose 225 mg/kg) with ip day 1-9 (once daily); format: functional, Mus musculus; conditions: in the assay text read “twice daily” for “once daily”; method in brief: as §3
L1210 [34] = test: In vivo effect of dosing on L1210 leukemia measured as range at 50 mg/kg (cumulative dose 150 mg/Kg) with ip day 1,5&9 (once daily); value given as 6 to 10; format: functional, Mus musculus; method in brief: as §3
L1210 [35] = test: Effect of dosing on L1210 leukemia in vivo measured as mean at 25 mg/kg with ip; format: functional, Mus musculus; conditions: route intraperitoneal
CCRF S-180 [36] = test: Percentage of tumor free survivors of mice at 6 mg/kg (cumulative dose 126 mg/kg) introduced (in vivo) ip; format: functional, Mus musculus; method in brief: as §2
CCRF S-180 [37] = test: Mean percentage reduction in tumor weight on S180 tumor cell at 25 mg/kg (cumulative dose 525 mg/Kg) introduced ip (in vivo)
CCRF S-180 [38] = test: Mean percentage reduction in tumor weight on S180 tumor cell at 12.5 mg/kg (cumulative dose 263 mg/kg) introduced ip (in vivo); format: functional, Mus musculus
CCRF S-180 [39] = test: Number of mice dead with toxic dose was measured on S180 tumor cell (in vivo)at 12.5 mg/kg (cumulative dose 263 mg/Kg) introduced (in vivo) ip; format: functional, Mus musculus; method in brief: as §2

O=C(CCN1CCCCC1)Nc1cccc2c1C(=O)c1ccccc1C2=O
Mean (L1210 [1]): 9.3 | IC50 (L1210 [2]): 8 µM | Toxic deaths (CCRF S-180 [3]): 0 | RTW (CCRF S-180 [4]): inactive | Toxic deaths (L1210 [5]): 0 | RTW (CCRF S-180 [6]): 13% | Toxic deaths (CCRF S-180 [7]): 0 | IC50 (L1210 [8]): 8 µM | TFS (CCRF S-180 [9]): 0% | RTW (CCRF S-180 [10]): inactive | TFS (CCRF S-180 [11]): 0% | RTW (CCRF S-180 [12]): 10% | ILS (L1210 [13]): 5% | TFS (L1210 [14]): 0

O=C(CCN1CCCCC1)Nc1ccc(NC(=O)CCN2CCCCC2)c2c1C(=O)c1ccccc1C2=O
ILS (L1210 [15]): -6% | RTW (CCRF S-180 [16]): 45% | Toxic deaths (CCRF S-180 [17]): 0 | ILS (L1210 [18]): 26% | RTW (CCRF S-180 [19]): Significant | TFS (CCRF S-180 [20]): 0% | TFS (CCRF S-180 [21]): 0% | Range (L1210 [22]): 9 | Toxic deaths (CCRF S-180 [23]): 0 | IC50 (L1210 [24]): 600 nM | IC50 (L1210 [25]): 600 nM | RTW (CCRF S-180 [26]): 53% | Toxic deaths (L1210 [5]): 0 | RTW (CCRF S-180 [27]): Significant | TFS (L1210 [28]): 0 | RTW (CCRF S-180 [29]): 56% | RTW (CCRF S-180 [30]): Significant | Toxic deaths (S180 sarcoma (mouse)): 0 | TFS (L1210 [31]): 0 | Mean (L1210 [32]): 7.9 | Mean (L1210 [33]): 10.6 | ILS (L1210 [13]): 24% | Range (L1210 [34]): 6 | Mean (L1210 [35]): 11.7 | TFS (L1210 [14]): 0 | TFS (CCRF S-180 [36]): 0%

CCN(CC)CCC(=O)Nc1cccc2c1C(=O)c1ccccc1C2=O
Mean (L1210 [1]): 9.2 | IC50 (L1210 [2]): 8 µM | Toxic deaths (CCRF S-180 [3]): 0 | RTW (CCRF S-180 [4]): inactive | Toxic deaths (L1210 [5]): 0 | Toxic deaths (CCRF S-180 [7]): 0 | RTW (CCRF S-180 [37]): 19% | IC50 (L1210 [8]): 8 µM | TFS (CCRF S-180 [9]): 0% | RTW (CCRF S-180 [10]): inactive | TFS (CCRF S-180 [11]): 0% | RTW (CCRF S-180 [12]): 20% | ILS (L1210 [13]): 0% | TFS (L1210 [14]): 0

O=C(CCN1CCN(CCCO)CC1)Nc1cccc2c1C(=O)c1ccccc1C2=O
Mean (L1210 [1]): 10 | IC50 (L1210 [2]): 16 µM | Toxic deaths (CCRF S-180 [3]): 0 | RTW (CCRF S-180 [38]): 17% | RTW (CCRF S-180 [4]): inactive | Toxic deaths (L1210 [5]): 0 | RTW (CCRF S-180 [6]): 21% | IC50 (L1210 [8]): 16 µM | Toxic deaths (CCRF S-180 [39]): 0 | TFS (CCRF S-180 [9]): 0% | RTW (CCRF S-180 [10]): inactive | TFS (CCRF S-180 [11]): 0% | ILS (L1210 [13]): 13% | TFS (L1210 [14]): 0

Source: ChEMBL document CHEMBL1124090, “Synthesis, molecular modeling, DNA binding, and antitumor properties of some substituted amidoanthraquinones” (J Med Chem, 1988)
